LYPLA1 inh = LYPLA1 (human) inhibition in PME1 counter-screen; O75608; recombinant LYPLA1, FP-Rh probe fluorescence polarization; inhibition, % at 5.9 µM; 320,000 compounds, 0.16% hits;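 active = inhibition above the mean of all tested compounds plus 3 SD, set per campaign, cut at about 14% in these data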;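 note: inhibitors block serine hydrolase probe labeling of LYPLA1 so polarization falls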
RBBP9 inhibitor = blocks human serine hydrolase RBBP9. AID 1515. 220,000 compounds, 0.2% hits. recombinant RBBP9, FP-Rh probe fluorescence polarization. inhibition, % at 7.94 µM. O75884;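 active = inhibition above the campaign mean of all tested compounds plus 3 SD, cut at about 14% in these data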
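System: RBBP9 protein | Quantity: 2.5 µM RBBP9 dispensing solution, before mixing | Reagent: FP-Rh probe, 375 nM dispensing solution | Timing: Enzyme-compound preincubation 30 min, then probe labeling 45 min, 25 °C | Measured by: Fluorescence polarization | Read-out: % inhibition | Replication: One well per compound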
PME-1 inh = blocks human protein phosphatase methylesterase 1. Q9Y570. 320,000 compounds, 0.53% hits. recombinant PME-1, FP-Rh probe fluorescence polarization. inhibition, % at 5.9 µM. AID 2130;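 active = inhibition above the campaign mean of all compounds plus 3 SD, cut at about 26% in these data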;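 note: competitive labeling of PME-1 active site by serine hydrolase directed probe; inhibitors block probe labeling so polarization falls and inhibition rises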
Target sequence (Q9Y570 whole entry, looked up): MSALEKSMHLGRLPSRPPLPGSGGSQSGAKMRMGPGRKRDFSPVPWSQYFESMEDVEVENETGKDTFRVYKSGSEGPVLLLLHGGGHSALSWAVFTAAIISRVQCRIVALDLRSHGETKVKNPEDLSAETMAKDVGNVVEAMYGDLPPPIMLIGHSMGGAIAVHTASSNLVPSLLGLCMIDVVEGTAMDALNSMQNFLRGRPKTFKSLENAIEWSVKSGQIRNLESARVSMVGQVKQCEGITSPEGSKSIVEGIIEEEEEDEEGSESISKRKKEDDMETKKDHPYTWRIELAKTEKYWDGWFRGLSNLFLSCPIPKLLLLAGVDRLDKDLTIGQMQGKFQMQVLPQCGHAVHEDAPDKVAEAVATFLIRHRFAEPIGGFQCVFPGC
Fam108B inh = counter-screen for RBBP9 inhibitors: inhibitors of mouse Fam108B; recombinant Fam108B, FP-Rh probe fluorescence polarization; inhibition, % at 9.51 µM; 300,000 compounds, 0.33% hits; AID 1947;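 active = inhibition above the screen mean inhibition plus 3 SD, computed separately per campaign, cut at about 18% in these data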;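 note: inhibitors lower polarization as less probe binds the enzyme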
LYPLA2 inh = LYPLA2 (human) inhibition in PME1 counter-screen; AID 2177; inhibition, % at 5.9 µM; recombinant LYPLA2, FP-Rh probe fluorescence polarization; 320,000 compounds, 0.38% hits;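 active = inhibition above the screen-wide mean plus 3 SD, limit set per campaign, cut at about 26% in these data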
Target sequence (O95372 whole entry, looked up): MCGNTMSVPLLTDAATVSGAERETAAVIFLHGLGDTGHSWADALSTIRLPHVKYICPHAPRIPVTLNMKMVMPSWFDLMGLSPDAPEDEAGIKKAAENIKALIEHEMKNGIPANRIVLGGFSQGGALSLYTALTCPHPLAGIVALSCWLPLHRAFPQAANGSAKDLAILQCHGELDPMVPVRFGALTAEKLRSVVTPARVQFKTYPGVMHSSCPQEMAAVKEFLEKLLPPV
PAD4 inh = inhibitors of human PAD4; Q9UM07; recombinant PAD4, RCA probe fluorescence polarization; inhibition, % at 6.36 µM; 330,000 compounds, 0.41% hits; AID 485272;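 active = percent inhibition above a cutoff equal to the mean of all tested compounds plus 3 SD, cut at about 15% in these data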
LYPLA1 confirm = counter-screen for PME1 inhibitors: confirmation of human LYPLA1 inhibitors; shares compounds with LYPLA1 inh; AID 2233; recombinant LYPLA1, FP-Rh probe fluorescence polarization; 480 compounds, 69% hits; inhibition, % at 5.9 µM;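 active = mean inhibition across replicates above the hit cutoff set in the primary screen, cut at about 15% in these data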;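 note: loss of FP-Rh probe labeling of LYPLA1 seen as lower polarization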
A number is an active result; i = inactive; nt = no result shown. Compounds with a hit are over-represented: about 1.3% of the library has one in this group of screens.

SMILES	LYPLA1 inh	RBBP9 inhibitor	PME-1 inh	Fam108B inh	LYPLA2 inh	PAD4 inh	LYPLA1 confirm
COc1cc(C(=O)Oc2cccc(Nc3ncnc4ccccc34)c2)cc(OC)c1OC	i	i	i	i	i	i	nt
CCC(C)NS(=O)(=O)c1ccc(NC(C)=O)cc1 (stereo not drawn)	i	i	i	i	i	i	nt
COc1ccccc1OCc1n[nH]c(=S)n1Cc1ccccc1	i	i	i	i	i	i	nt
COc1ccc(/C=C2\SC(=S)N(CCCC(=O)Nc3cccc(C(=O)O)c3)C2=O)cc1OC	i	nt	i	i	i	i	nt
Cc1ccc(CN2[C@@H](CC(C)C)COCCS2(=O)=O)cc1	i	nt	i	i	i	i	nt
Cc1cccc(/C(N)=N/OC(=O)Cc2cccc3ccccc23)c1	i	i	i	i	i	i	nt
COc1ccc(S(C)(=O)=O)cc1S(C)(=O)=O	i	i	i	i	i	i	nt
O=C(Nc1ccc(Oc2cccnc2)cc1)C1CCN(Cc2cc(Cl)ccc2O)CC1	21	nt	i	i	i	i	18
COc1ccc(-c2cc(N3C(=O)Nc4ccccc4N3O)n[nH]2)cc1	i	i	i	i	i	i	nt
CC1Cc2cc(S(=O)(=O)N3CCC(C(=O)N(C)Cc4ccco4)CC3)ccc2N1C(=O)C1CCC1 (stereo not drawn)	19	nt	i	i	i	i	29
Cc1ccc(C2(COC(=O)C(C)C)CO2)c(OC(=O)C(C)C)c1 (stereo not drawn)	29	nt	i	i	i	i	i
Cc1cc2oc(=O)cc(CN3CCN(C/C=C/c4ccccc4)CC3)c2cc1O	20	i	i	i	i	i	18
COc1ccccc1NC(=O)Cc1nnc(SCC(=O)c2ccccc2)n1C	i	nt	i	i	i	i	nt
O=C(c1ccc(-c2ccccc2)c(F)c1)C1CCCN(C(=O)c2cncs2)C1 (stereo not drawn)	32	i	i	i	i	i	52
O=C(NC1CCc2ccccc21)c1cc(COc2ccc(F)cc2Cl)on1 (stereo not drawn)	i	i	i	i	i	i	nt
COC(=O)CCCC(=O)N1CCCC(C(=O)c2ccc(-c3ccccc3)cc2)C1 (stereo not drawn)	21	nt	i	i	i	i	29
O=C(c1ccc(NS(=O)(=O)c2ccc(F)cc2)cc1)N1CCC1	i	nt	i	i	i	i	nt
Cc1ccc(C2CC(=O)Oc3cc(C)c(Br)c(C)c32)cc1 (stereo not drawn)	nt	nt	nt	nt	nt	i	nt
O=c1cc(CN2CCN(C/C=C/c3ccccc3)CC2)c2cc(O)c(-c3ccccc3)cc2o1	i	i	i	i	i	i	nt
COc1ccccc1/C=C/C=N/N1CCN(Cc2ccccc2)CC1	19	i	i	i	i	i	i
O=[N+]([O-])c1cccc(OCCCN2CCC(Cc3ccccc3)CC2)c1	16	nt	i	i	32	i	20
COC(=O)C1(CC2CC(c3cccc(Br)c3)=NO2)CCN(C(=O)OC(C)(C)C)CC1 (stereo not drawn)	24	nt	i	i	i	i	31
Cc1c(C(=O)O)sc(S(=O)(=O)N2CCN(C(=O)Cc3ccc(F)cc3)CC2)c1C(=O)O	i	nt	i	nt	i	i	nt
COc1ccc(/C(C)=N/NC(=O)c2ccncc2)cc1	i	nt	i	i	i	i	nt
Cn1ncc(Cl)c1C(=O)Nc1sc2c(c1C(N)=O)CCC2	29	i	i	i	i	i	i
SMILES	LYPLA1 inh	RBBP9 inhibitor	PME-1 inh	Fam108B inh	LYPLA2 inh	PAD4 inh	LYPLA1 confirm
O=C(O)c1cc(Cl)ccc1-c1ccc(/C=C/c2cc(C(F)(F)F)[nH]c(=O)n2)o1	18	i	i	i	31	i	i
CNc1nc(SCC(=O)Nc2ccccc2)nc(N2CCOCC2)n1	i	nt	i	i	i	i	nt
Cc1cccc(OCCCC(=O)Nc2ccc(Br)cc2)c1	i	i	i	i	i	i	nt
CC1CCN(S(=O)(=O)c2ccc3c(c2)CC(C)N3C(=O)C2CCC2)CC1 (stereo not drawn)	25	nt	i	i	i	i	34
Cn1nnnc1SCC(=O)N1CCN(S(=O)(=O)c2ccccc2)CC1	i	i	i	i	i	i	nt
Cc1nc(SCC(=O)N2CCc3ccccc32)n[nH]1	i	i	i	i	i	i	nt
CCN(CC)c1ccc(Nc2nc(-c3cccnc3)cs2)cc1	i	nt	i	i	i	i	nt
COc1ccc(/C=N/NC(=O)c2ccc(F)cc2)cc1CN1CCc2cc(OC)c(OC)cc2C1C (stereo not drawn)	i	i	i	i	i	i	nt
CC1Cc2cc(S(=O)(=O)N3CCCCC3)ccc2N1C(=O)C1CCC1 (stereo not drawn)	19	nt	i	i	i	i	24
O=C(CN1CCCC1)Nc1ccc(Br)cc1[N+](=O)[O-]	i	nt	i	i	i	i	nt
COc1cc(NC(=O)c2ccc(OCc3c(C)noc3C)c(OC)c2)cc(OC)c1	nt	nt	nt	nt	nt	i	nt
N#Cc1ccccc1OCCCN1CCC(Cc2ccccc2)CC1	59	nt	i	i	i	i	56
CC1CCc2c(sc(NC(=O)CN3CCN(C(=O)c4ccco4)CC3)c2C#N)C1 (stereo not drawn)	42	i	i	i	i	i	42
COc1ccc(C(=O)Nc2ccc(Cl)cc2C(=O)N2CCCC(C)C2)cc1 (stereo not drawn)	i	i	i	i	i	i	nt
COc1ccc(C(=O)Oc2cccc(Nc3ncnc4ccccc34)c2)cc1OC	16	i	i	i	i	i	15
CCOC(=O)C1CCN(S(=O)(=O)c2ccc3c(c2)CC(C)N3C(=O)C2CCC2)CC1 (stereo not drawn)	16	nt	i	i	i	i	24
COc1ccc(-n2c(C)c([N+](=O)[O-])c3ccc(O)c(CN4CCCCC4)c32)cc1	54	i	i	i	i	i	65
O=C1c2ccccc2-c2onc3c(N4CCN(CCO)CC4)cc(N4CCN(C(=O)c5ccco5)CC4)c1c23	17	nt	i	i	i	i	i
Cc1ccc(C(=O)O)cc1N=Cc1cc(Br)cc(Br)c1O	i	i	i	i	i	i	nt
Cn1c(=O)c2c(ncn2CC(=O)N2CCN(C(=O)c3ccco3)CC2)n(C)c1=O	i	i	i	i	i	i	nt
COc1cc(/C=C2\SC(=S)N(NC(=O)c3ccccc3O)C2=O)ccc1O	i	nt	i	i	i	i	nt
Cc1cc(C)c2c(N)c(C(=O)Nc3nccs3)sc2n1	17	i	i	i	i	i	i
COc1cc(OC)c(N2CC(C(=O)NCCC3=CCCCC3)CC2=O)cc1Cl (stereo not drawn)	i	nt	i	nt	i	i	nt

Screening data from PubChem BioAssay.
